The values that follow come from ChEMBL document CHEMBL5678801, “A benzothiophene inhibitor of mitogen-activated protein kinase-activated protein kinase 2 inhibits tumor necrosis factor alpha production and has oral anti-inflammatory efficacy in acute and chronic models of inflammation” (J Pharmacol Exp Ther, 2010).

Molecules are shown by their SMILES. pIC50: −log10 of the molar value.

Series [1] in a line: Inhibition of IL-8 production in LPS induced human Whole blood cell preincubated with compound for 1 hr followed by LPS induction and measured after 16 hrs. The series is classed as functional, cell-based. The method in brief:
(§1)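 Human whole blood was stimulated ex vivo with LPS 100 ng/ml. Plasma cytokines were read by MSD 4-plex: TNFα at 4 h; IL-1β, IL-6 and IL-8 at 16 h. Data are means ±S.E.M. of two independent experiments in duplicate, three donors. IC50 by 4-parameter nonlinear regression.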

For series [2], the target named is T1, Tyrosine-protein kinase receptor UFO (Homo sapiens, UniProt P30530).
T1 sequence (P30530 whole entry): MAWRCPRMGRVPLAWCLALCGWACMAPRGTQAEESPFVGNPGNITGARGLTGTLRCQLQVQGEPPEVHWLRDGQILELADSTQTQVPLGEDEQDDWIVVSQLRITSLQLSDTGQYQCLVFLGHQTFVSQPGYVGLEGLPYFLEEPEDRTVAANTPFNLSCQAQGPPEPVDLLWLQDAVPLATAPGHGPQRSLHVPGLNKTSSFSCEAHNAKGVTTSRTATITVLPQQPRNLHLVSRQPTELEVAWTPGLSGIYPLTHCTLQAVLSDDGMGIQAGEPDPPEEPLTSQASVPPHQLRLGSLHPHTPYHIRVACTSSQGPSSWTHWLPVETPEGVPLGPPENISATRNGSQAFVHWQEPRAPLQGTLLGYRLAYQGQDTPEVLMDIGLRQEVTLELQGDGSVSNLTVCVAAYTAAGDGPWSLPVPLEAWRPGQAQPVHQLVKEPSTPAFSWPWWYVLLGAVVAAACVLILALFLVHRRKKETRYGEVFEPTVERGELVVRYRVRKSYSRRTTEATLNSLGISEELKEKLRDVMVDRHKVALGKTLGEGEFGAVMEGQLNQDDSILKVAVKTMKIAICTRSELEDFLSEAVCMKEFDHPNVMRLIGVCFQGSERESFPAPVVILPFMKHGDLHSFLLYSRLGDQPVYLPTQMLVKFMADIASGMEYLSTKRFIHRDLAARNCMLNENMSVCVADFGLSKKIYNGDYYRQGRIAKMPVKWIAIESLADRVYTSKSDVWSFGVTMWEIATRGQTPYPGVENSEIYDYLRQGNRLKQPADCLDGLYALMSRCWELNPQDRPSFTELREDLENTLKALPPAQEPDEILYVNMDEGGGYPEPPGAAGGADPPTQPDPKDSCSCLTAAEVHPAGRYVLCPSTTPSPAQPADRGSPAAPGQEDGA
As to the kind of experiment: Inhibition of Axl (unknown origin). Summed up: (§2)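 Kinase panel: 200 kinases were first screened at 1 μM inhibitor for percent inhibition. Those above 50% inhibition were then titrated for IC50. MgATP was fixed at the Km(app) determined for each enzyme.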

Series [3] can be described thus: Inhibition of IL-6 production in LPS induced human Whole blood cell preincubated with compound for 1 hr followed by LPS induction and measured after 16 hrs. The series is classed as functional, cell-based. Summed up:
as §1

Series [4] is described as follows: Unbound plasma concentration in po dosed LPS-induced Lewis rat model at ED50 concentration measured after 5.5 hrs of initial dose by LC-MS/MS analysis. The series is classed as ADME, organism-based. The note with it: in vivo. The method in brief:
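Male Lewis rats (225-250 g, 5 per group) were fasted 18 h, then dosed orally at 0.2-60 mg/kg as a suspension in 0.5% methylcellulose/0.025% Tween 20. LPS 1 mg/kg was given i.v. 4 h later. Blood was taken by cardiac puncture 90 min after LPS. Serum TNFα was read by ELISA and drug by LC-MS/MS, three independent experiments. 4-parameter fit. Unbound values were corrected with measured rat plasma protein binding.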

Series [5] can be described thus: Antiinflammatory activity in human PBMC cells assessed as inhibition of LPS induced IL-1 beta production preincubated for 1 hr followed by LPS stimulation and measured after 16 hrs by MSD analysis. The series is classed as functional, cell-based. The method in brief:
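Human PBMCs were pretreated with compound for 1 h (<1% DMSO final), then stimulated with LPS 100 ng/ml at 37°C. Cytokines in culture media were read by MSD 4-plex: TNFα at 4 h; IL-1β, IL-6 and IL-8 at 16 h. Data are means ±S.E.M. of two independent experiments in duplicate, three donors. IC50 by 4-parameter nonlinear regression.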

Series [6] concerns the target Serine/threonine-protein kinase pim-1 (Homo sapiens, UniProt P11309). The series is described as follows: Inhibition of Pim1 (unknown origin). The method in brief: as §2
Series [7] in a line: Volume of distribution at steady state in Sprague-Dawley rat measured upto 24 hrs by […] analysis. The series is classed as ADME. The note with it: in vivo, read-out: Vdss. The method in brief: (§3)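 Male Sprague-Dawley rats (275-300 g), carotid-catheterized and acclimated overnight. Dosing was i.v. at 1 mpk (n=2) in 70% saline/20% PEG-400/10% ethanol, or oral at 3 mpk (n=3) as a suspension in 0.5% HPMC/Tween. Plasma drug was measured by LC-MS/MS. Cmax and Tmax were read from individual profiles. t½ came from the terminal log-linear slope and AUC by the linear trapezoidal rule. CL = dose/AUC0-∞, Vdss = CL×MRT, F = dose-normalized AUC po/iv.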

A short description of series [8]: Inhibition of AMPK (unknown origin). The arrangement: species or system Homo sapiens.
Series [9] can be described thus: Antiinflammatory activity in human Whole blood cell assessed as inhibition of LPS induced IL-1 beta production preincubated for 1 hr followed by LPS stimulation and measured after 16 hrs by MSD analysis. The series is classed as functional, cell-based. The method in brief: as §1
Series [10] in a line: Inhibition of recombinant RSK1/2/3/4 (unknown origin) using KKKALSRQLSVAA as substrate incubated for 1 hr followed by substrate addition in presence of ATP. The arrangement: species or system Homo sapiens. Summed up:
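MAPKAP family kinases were activated by p38α (1:50 molar, 250 μM ATP, 1 h, 30°C). Assays ran in 20 mM HEPES pH 7.5, 10 mM MgCl2, 1 mM DTT, 0.01% BSA, 0.0005% Tween-20, at MgATP fixed at each enzyme's Km(app). The 33P-labelled product peptide was separated by ion exchange. Duplicate experiments. MSK1 (367-802) and MSK2 (351-772) were N-terminal 6xHis constructs from Sf9 cells.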

Series [11] is described as follows: Oral bioavailability in Sprague-Dawley rat at 3 mg/kg measured upto 24 hrs by […] analysis. The series is classed as ADME, organism-based. As to conditions: in vivo. The method in brief:
as §3

A short description of series [12]: Plasma protein binding in human. The note with it: read-out: PPB (converted). The series is classed as ADME, cell-free. The method in brief:
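Binding to rat and human plasma was measured in vitro by ultracentrifugation.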

Chain of Serine/threonine-protein kinase pim-1 (P11309 whole entry): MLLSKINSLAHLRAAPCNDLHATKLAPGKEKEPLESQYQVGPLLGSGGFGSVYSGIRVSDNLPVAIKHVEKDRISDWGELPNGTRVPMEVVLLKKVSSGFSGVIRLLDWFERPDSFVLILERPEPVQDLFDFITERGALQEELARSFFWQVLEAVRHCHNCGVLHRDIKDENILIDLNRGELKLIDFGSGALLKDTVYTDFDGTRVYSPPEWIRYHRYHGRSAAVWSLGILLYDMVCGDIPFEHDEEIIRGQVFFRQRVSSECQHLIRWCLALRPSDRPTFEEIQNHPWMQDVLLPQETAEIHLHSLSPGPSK

One may read the pIC50 as −log10 of the IC50, conventionally taken in molar units. What is called bioavailability is dose-corrected exposure relative to a reference, in per cent. Regarding `Cc1ccc(-c2ccc3c(ccc4sc5c(c43)NC[C@@H](C)NC5=O)n2)cn1`, the pIC50 is less than 4.60 in series [1]; 6.37 in series [2]; 4.99 in series [3]; 5.57 in series [5]; 7.06 in [6]; 6.93 in series [8]. In addition, the pIC50 in series [9] was less than 4.70; in series [10], less than 6.00. The Cp(f) in [4] stood at 110 nM. Besides, the Vd in series [7] was determined as 1.5 L/kg. For the same compound, in series [11], the bioavailability stood at 46%. The fraction unbound in series [12] is 0.064.
